Positions of bridges follow the written chain, without caps; N, C: chain ends. Residues, ends and D or L forms follow the SMILES beside them.
Key:
Kallikrein-4 = Kallikrein-4 (Homo sapiens, UniProt Q9Y5K2); experiment: Inhibition of KLK4 (unknown origin) expressed in sf9 cells using Ac-FVQR-pNA as substrate preincubated for 30 mins followed by substrate addition and measured for 7 mins by spectrophotometric method
[1] = Drug uptake in human HeLa cells at 4 uM using Alexa Fluor 488 conjugated test compound after 1 hr by trypan blue dye based flow cytometry relative to HIV-Tat; type: ADME, cell-based
Procedure, shortened: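 HeLa cells given Alexa Fluor 488-conjugated peptides (4 μM). Mean fluorescence measured by flow cytometry before and after trypan blue quenching of extracellular signal. Values normalized to the HIV-TAT positive control (post-trypan blue). Three independent experiments, SD; one-way ANOVA with Tukey's post hoc test.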

Kallikrein-5 = target: T1, Kallikrein-5 (Homo sapiens, UniProt Q9Y337); experiment: Inhibition of KLK5 (unknown origin) expressed in Pichia pastoris strain X-33 using Ac-YRSR-pNA as substrate preincubated for 30 mins followed by substrate addition and measured for 7 mins by spectrophotometric method
T1 sequence (Q9Y337 whole entry): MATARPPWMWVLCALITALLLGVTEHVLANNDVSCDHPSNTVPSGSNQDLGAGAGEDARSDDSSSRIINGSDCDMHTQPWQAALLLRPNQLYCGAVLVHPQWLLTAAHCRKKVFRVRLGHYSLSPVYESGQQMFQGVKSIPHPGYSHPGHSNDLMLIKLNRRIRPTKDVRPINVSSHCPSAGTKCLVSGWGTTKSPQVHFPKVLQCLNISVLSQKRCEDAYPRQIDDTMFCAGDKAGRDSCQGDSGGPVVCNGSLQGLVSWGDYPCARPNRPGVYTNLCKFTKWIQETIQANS

[2] = Stability in human serum at 200 uM up to 24 hrs by RP-HPLC analysis; type: ADME, cell-free
Procedure, shortened: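 Peptides incubated in human serum for up to 24 h. At each time point, the area of the peptide peak on analytical HPLC is expressed as a percentage of the peptide peak in PBS at 0 h. Three independent experiments, SD.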

Plasminogen = Plasminogen (Homo sapiens, UniProt P00747); experiment: Inhibition of plasmin (unknown origin) using Ac-RM(O2)YR-pNA as substrate preincubated for 30 mins followed by substrate addition and measured for 7 mins by spectrophotometric method
Sequence of Plasminogen (P00747 97-580 limits assumed): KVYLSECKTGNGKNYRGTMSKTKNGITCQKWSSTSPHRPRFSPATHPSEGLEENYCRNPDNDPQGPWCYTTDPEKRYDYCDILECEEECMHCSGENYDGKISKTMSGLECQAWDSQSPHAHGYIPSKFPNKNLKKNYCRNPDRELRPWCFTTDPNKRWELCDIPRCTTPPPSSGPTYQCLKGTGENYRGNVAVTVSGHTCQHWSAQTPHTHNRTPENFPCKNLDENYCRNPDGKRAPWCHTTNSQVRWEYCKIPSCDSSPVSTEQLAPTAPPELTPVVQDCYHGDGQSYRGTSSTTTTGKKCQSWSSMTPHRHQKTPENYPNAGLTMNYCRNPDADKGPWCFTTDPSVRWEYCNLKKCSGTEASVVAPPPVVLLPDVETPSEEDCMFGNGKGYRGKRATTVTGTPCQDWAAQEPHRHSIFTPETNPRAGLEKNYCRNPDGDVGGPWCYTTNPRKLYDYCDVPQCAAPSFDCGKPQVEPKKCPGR
Sequence of Plasminogen (P00747 581-810 limits assumed): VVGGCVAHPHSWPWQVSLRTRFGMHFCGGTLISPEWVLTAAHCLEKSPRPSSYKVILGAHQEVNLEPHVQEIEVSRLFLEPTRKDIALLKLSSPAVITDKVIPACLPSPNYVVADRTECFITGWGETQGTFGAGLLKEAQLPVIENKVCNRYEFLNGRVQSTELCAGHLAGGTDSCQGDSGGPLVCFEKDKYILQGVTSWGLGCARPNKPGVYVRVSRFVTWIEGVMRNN

Kallikrein-7 = Kallikrein-7 (Homo sapiens, UniProt P49862); experiment: Inhibition of KLK7 (unknown origin) expressed in Pichia pastoris strain X-33 using KHLY-pNA as substrate preincubated for 30 mins followed by substrate addition and measured for 7 mins by spectrophotometric method
Sequence of Kallikrein-7 (P49862 whole entry): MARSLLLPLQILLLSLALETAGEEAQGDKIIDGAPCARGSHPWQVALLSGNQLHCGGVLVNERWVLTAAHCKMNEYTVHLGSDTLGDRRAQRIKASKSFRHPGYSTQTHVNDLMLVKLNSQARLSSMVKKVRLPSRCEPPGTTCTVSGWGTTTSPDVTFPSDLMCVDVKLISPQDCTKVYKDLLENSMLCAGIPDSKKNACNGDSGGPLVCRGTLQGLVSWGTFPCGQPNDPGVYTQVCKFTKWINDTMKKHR

Kallikrein-14 = target: T2, Kallikrein-14 (Homo sapiens, UniProt Q9P0G3); experiment: Inhibition of KLK14 (unknown origin) expressed in sf9 cells using Ac-YANR-pNA as substrate preincubated for 30 mins followed by substrate addition and measured for 7 mins by spectrophotometric method
T2 sequence (Q9P0G3 whole entry): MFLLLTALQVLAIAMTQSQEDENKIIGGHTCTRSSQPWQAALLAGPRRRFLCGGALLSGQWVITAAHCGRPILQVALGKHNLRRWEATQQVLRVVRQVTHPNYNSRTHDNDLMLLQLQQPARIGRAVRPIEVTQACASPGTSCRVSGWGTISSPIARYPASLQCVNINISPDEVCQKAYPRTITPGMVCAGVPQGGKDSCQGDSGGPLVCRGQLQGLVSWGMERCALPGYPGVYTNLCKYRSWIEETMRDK

Coagulation factor X = Coagulation factor X (Homo sapiens, UniProt P00742); experiment: Inhibition of factor 10a (unknown origin) using Ac-QRSR-pNA as substrate preincubated for 30 mins followed by substrate addition and measured for 7 mins by spectrophotometric method
Sequence of Coagulation factor X (P00742 41-179 limits assumed): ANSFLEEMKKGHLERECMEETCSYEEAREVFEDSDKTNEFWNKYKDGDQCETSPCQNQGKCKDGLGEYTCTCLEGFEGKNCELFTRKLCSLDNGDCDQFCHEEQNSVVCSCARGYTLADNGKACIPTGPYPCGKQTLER
Sequence of Coagulation factor X (P00742 235-488 limits assumed): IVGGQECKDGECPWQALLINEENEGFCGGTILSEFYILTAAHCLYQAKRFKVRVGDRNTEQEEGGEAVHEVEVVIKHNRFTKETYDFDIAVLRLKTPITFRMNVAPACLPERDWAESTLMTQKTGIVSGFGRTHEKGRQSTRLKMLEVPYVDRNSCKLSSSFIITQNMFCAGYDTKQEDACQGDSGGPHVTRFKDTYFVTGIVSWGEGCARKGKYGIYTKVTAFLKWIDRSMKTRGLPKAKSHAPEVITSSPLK

Prothrombin = Prothrombin (Homo sapiens, UniProt P00734); experiment: Inhibition of thrombin (unknown origin) using Bz-FVR-pNA as substrate preincubated for 30 mins followed by substrate addition and measured for 7 mins by spectrophotometric method
Plasma kallikrein = Plasma kallikrein (Homo sapiens, UniProt P03952); experiment: Inhibition of plasma kallikrein (unknown origin) using Ac-NLTR-pNA as substrate preincubated for 30 mins followed by substrate addition and measured for 7 mins by spectrophotometric method
Sequence of Plasma kallikrein (P03952 20-390 limits assumed): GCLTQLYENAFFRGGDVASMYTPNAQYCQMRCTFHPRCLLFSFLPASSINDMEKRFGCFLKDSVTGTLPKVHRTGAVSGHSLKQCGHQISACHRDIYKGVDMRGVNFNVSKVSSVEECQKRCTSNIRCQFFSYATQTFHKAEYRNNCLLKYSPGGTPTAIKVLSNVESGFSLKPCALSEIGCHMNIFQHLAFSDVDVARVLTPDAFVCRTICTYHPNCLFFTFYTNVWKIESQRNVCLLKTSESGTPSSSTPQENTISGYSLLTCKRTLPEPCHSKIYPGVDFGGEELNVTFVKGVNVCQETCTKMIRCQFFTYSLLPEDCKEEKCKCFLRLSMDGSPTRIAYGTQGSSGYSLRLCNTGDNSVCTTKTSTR
Sequence of Plasma kallikrein (P03952 391-638 limits assumed): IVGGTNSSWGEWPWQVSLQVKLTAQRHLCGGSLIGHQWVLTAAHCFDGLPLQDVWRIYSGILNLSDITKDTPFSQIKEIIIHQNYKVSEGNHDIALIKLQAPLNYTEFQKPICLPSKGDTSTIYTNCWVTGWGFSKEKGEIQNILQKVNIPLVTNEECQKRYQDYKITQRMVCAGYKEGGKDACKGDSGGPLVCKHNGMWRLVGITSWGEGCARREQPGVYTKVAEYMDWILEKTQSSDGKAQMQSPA

Trypsin = Trypsin (Homo sapiens, UniProt P07477+P07478+P35030); experiment: Inhibition of trypsin (unknown origin) using Bz-FVR-pNA as substrate preincubated for 30 mins followed by substrate addition and measured for 7 mins by spectrophotometric method; type: protein assay
Coagulation factor XII = target: T3, Coagulation factor XII (Homo sapiens, UniProt P00748); experiment: Inhibition of factor 12a (unknown origin) using Ac-QRFR-pNA as substrate preincubated for 30 mins followed by substrate addition and measured for 7 mins by spectrophotometric method
T3 sequence (P00748 whole entry): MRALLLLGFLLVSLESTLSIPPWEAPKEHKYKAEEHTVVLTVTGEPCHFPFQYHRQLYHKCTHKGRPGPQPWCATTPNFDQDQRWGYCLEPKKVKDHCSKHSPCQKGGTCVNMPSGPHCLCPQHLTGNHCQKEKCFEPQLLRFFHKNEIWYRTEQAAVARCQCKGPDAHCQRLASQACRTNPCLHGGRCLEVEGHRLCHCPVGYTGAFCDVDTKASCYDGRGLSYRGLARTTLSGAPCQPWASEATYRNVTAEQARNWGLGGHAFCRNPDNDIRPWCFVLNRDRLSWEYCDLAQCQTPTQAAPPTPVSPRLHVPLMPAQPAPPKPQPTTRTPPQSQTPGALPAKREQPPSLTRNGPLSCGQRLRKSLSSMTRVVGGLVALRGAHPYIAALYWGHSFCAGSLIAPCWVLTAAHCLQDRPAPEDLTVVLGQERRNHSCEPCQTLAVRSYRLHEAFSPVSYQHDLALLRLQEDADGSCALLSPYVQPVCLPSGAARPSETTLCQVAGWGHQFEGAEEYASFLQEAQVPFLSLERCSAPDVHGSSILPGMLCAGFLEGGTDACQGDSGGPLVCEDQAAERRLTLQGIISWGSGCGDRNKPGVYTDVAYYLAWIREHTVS

HeLa = experiment: Cytotoxicity against human HeLa cells up to 64 uM after 2 hrs by resazurin dye based assay; type: cell-based
Procedure, shortened: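 HeLa cells exposed to peptides for 2 h, concentrations up to 64 μM. Resazurin then added for 18 h at 37 °C. Resorufin absorbance read at 540 and 620 nm, and viability % expressed as the A620/A540 ratio. Three independent experiments, standard deviation.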

Sequence of Kallikrein-4 (Q9Y5K2 whole entry): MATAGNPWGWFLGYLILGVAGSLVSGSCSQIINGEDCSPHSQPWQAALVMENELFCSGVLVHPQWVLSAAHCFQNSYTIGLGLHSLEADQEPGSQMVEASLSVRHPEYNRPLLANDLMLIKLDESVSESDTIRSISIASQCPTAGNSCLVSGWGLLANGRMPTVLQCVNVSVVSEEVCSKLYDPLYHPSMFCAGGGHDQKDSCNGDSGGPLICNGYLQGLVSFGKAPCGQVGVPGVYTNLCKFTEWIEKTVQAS

Row | Ki (Kallikrein-4) [nM] | Drug uptake [1] | Structure (SMILES) | Activity (HeLa) | other results
1 | 0.3 | Not Active | CC[C@H](C)[C@@H]1NC(=O)[C@@H]2CSSC[C@@H]3NC(=O)[C@H](C(C)C)NC(=O)CNC(=O)CNC(=O)[C@H](CC(=O)O)NC(=O)[C@H](CO)NC(=O)CNC(=O)[C@H](CO)NC(=O)CNC(=O)[C@@H]4CSSC[C@H](NC(=O)[C@H](CC(=O)O)NC(=O)[C@H](CO)NC(=O)[C@H](CC(=O)O)NC(=O)[C@H](CCCNC(=N)N)NC(=O)[C@H](CCCNC(=N)N)NC(=O)[C@H](CSSC[C@H](NC1=O)C(=O)N[C@@H](CCCNC(=N)N)C(=O)NCC(=O)N[C@@H](CC(N)=O)C(=O)NCC(=O)N[C@@H](Cc1ccc(O)cc1)C(=O)N4)NC(=O)[C@H](CCCCN)NC(=O)[C@H](CCCCN)NC(=O)[C@H](CC(C)C)NC(=O)[C@H]([C@@H](C)CC)NC(=O)[C@H](CCCNC(=N)N)NC(=O)[C@@H]1CCCN1C3=O)C(=O)N1CCC[C@H]1C(=O)NCC(=O)N[C@@H](C)C(=O)N2 | – | –
2 | 0.44 | Not Active | CC[C@H](C)[C@@H]1NC(=O)[C@@H]2CSSC[C@@H]3NC(=O)[C@H](Cc4ccccc4)NC(=O)CNC(=O)CNC(=O)[C@H](CC(=O)O)NC(=O)[C@H](CO)NC(=O)CNC(=O)[C@H](CO)NC(=O)CNC(=O)[C@@H]4CSSC[C@H](NC(=O)[C@H](CC(=O)O)NC(=O)[C@H](CO)NC(=O)[C@H](CC(=O)O)NC(=O)[C@H](CCC(N)=O)NC(=O)[C@H](CCC(N)=O)NC(=O)[C@H](CSSC[C@H](NC1=O)C(=O)N[C@@H](CCCCN)C(=O)NCC(=O)N[C@@H](CC(N)=O)C(=O)NCC(=O)N[C@@H](Cc1ccc(O)cc1)C(=O)N4)NC(=O)[C@H](CCC(N)=O)NC(=O)[C@H](CCC(N)=O)NC(=O)[C@H](CC(C)C)NC(=O)[C@H]([C@@H](C)CC)NC(=O)[C@H](CCCNC(=N)N)NC(=O)[C@H](CCC(N)=O)NC3=O)C(=O)N1CCC[C@H]1C(=O)NCC(=O)N[C@@H](C)C(=O)N2 (cyclo(ACICKGNGYCGSGSDGGFCQRILQQCQQDSDCPG); disulfide 2-19, 4-26, 10-32) | Non-Toxic | Ki (Kallikrein-5): > 10000 nM; Stability [2]: Stable; Ki (Plasminogen): > 10000 nM; Ki (Kallikrein-7): > 10000 nM; Ki (Kallikrein-14): > 10000 nM; Ki (Coagulation factor X): 520 nM; Ki (Prothrombin): > 10000 nM; Ki (Plasma kallikrein): > 10000 nM; Ki (Trypsin): 6.9 nM; Ki (Coagulation factor XII): > 10000 nM
3 | 1.8 | Not Active | CC[C@H](C)[C@@H]1NC(=O)[C@@H]2CSSC[C@@H]3NC(=O)[C@H](C(C)C)NC(=O)CNC(=O)CNC(=O)[C@H](CC(=O)O)NC(=O)[C@H](CO)NC(=O)CNC(=O)[C@H](CO)NC(=O)CNC(=O)[C@@H]4CSSC[C@H](NC(=O)[C@H](CC(=O)O)NC(=O)[C@H](CO)NC(=O)[C@H](CC(=O)O)NC(=O)[C@H](CCC(N)=O)NC(=O)[C@H](CCC(N)=O)NC(=O)[C@H](CSSC[C@H](NC1=O)C(=O)N[C@@H](CCCCN)C(=O)NCC(=O)N[C@@H](CC(N)=O)C(=O)NCC(=O)N[C@@H](Cc1ccc(O)cc1)C(=O)N4)NC(=O)[C@H](CCC(N)=O)NC(=O)[C@H](CCC(N)=O)NC(=O)[C@H](CC(C)C)NC(=O)[C@H]([C@@H](C)CC)NC(=O)[C@H](CCCNC(=N)N)NC(=O)[C@@H]1CCCN1C3=O)C(=O)N1CCC[C@H]1C(=O)NCC(=O)N[C@@H](C)C(=O)N2 (cyclo(ACICKGNGYCGSGSDGGVCPRILQQCQQDSDCPG); disulfide 2-19, 4-26, 10-32) | Non-Toxic | –

Second part, the compound before the results:

Row | Structure (SMILES) | Ki (Kallikrein-4) [nM] | Drug uptake [1] | Activity (HeLa) | other results
4 | CC[C@H](C)[C@@H]1NC(=O)[C@@H]2CSSC[C@@H]3NC(=O)[C@H](Cc4ccccc4)NC(=O)CNC(=O)CNC(=O)[C@H](CC(=O)O)NC(=O)[C@H](CO)NC(=O)CNC(=O)[C@H](CO)NC(=O)CNC(=O)[C@@H]4CSSC[C@H](NC(=O)[C@H](CC(=O)O)NC(=O)[C@H](CO)NC(=O)[C@H](CC(=O)O)NC(=O)[C@H](CCCNC(=N)N)NC(=O)[C@H](CCCNC(=N)N)NC(=O)[C@H](CSSC[C@H](NC1=O)C(=O)N[C@@H](CCCNC(=N)N)C(=O)NCC(=O)N[C@@H](CC(N)=O)C(=O)NCC(=O)N[C@@H](Cc1ccc(O)cc1)C(=O)N4)NC(=O)[C@H](CCCCN)NC(=O)[C@H](CCCCN)NC(=O)[C@H](CC(C)C)NC(=O)[C@H]([C@@H](C)CC)NC(=O)[C@H](CCCCN)NC(=O)[C@@H]1CCCN1C3=O)C(=O)N1CCC[C@H]1C(=O)NCC(=O)N[C@@H](C)C(=O)N2 | 1.3 | – | – | –
5 | CC[C@H](C)[C@@H]1NC(=O)[C@@H]2CSSC[C@@H]3NC(=O)[C@H](C(C)C)NC(=O)CNC(=O)CNC(=O)[C@H](CC(=O)O)NC(=O)[C@H](CO)NC(=O)CNC(=O)[C@H](CO)NC(=O)CNC(=O)[C@@H]4CSSC[C@H](NC(=O)[C@H](CC(=O)O)NC(=O)[C@H](CO)NC(=O)[C@H](CC(=O)O)NC(=O)[C@H](CCCNC(=N)N)NC(=O)[C@H](CCCNC(=N)N)NC(=O)[C@H](CSSC[C@H](NC1=O)C(=O)N[C@@H](CCCNC(=N)N)C(=O)NCC(=O)N[C@@H](CC(N)=O)C(=O)NCC(=O)N[C@@H](Cc1ccc(O)cc1)C(=O)N4)NC(=O)[C@H](CCCCN)NC(=O)[C@H](CCCCN)NC(=O)[C@H](CC(C)C)NC(=O)[C@H]([C@@H](C)CC)NC(=O)[C@H](CCCCN)NC(=O)[C@H](CCC(N)=O)NC3=O)C(=O)N1CCC[C@H]1C(=O)NCC(=O)N[C@@H](C)C(=O)N2 | 0.13 | – | – | –

— ChEMBL document CHEMBL4325933, “Potent, Selective, and Cell-Penetrating Inhibitors of Kallikrein-Related Peptidase 4 Based on the Cyclic Peptide MCoTI-II” (ACS Med Chem Lett, 2018)
